Laboratory results published in ChEMBL document CHEMBL1139469, “Synthesis and 3D QSAR of new pyrazolo[3,4-b]pyridines: potent and selective inhibitors of A1 adenosine receptors” (J Med Chem, 2005).

How the values were obtained:
[1] = molecular target: T1, Adenosine receptor A1 (Bos taurus, UniProt P28190); experiment: Displacement of [3H]DPCPX from adenosine A1 receptor in bovine cerebral cortical membranes; type: cell membranes
T1 sequence (P28190 whole entry): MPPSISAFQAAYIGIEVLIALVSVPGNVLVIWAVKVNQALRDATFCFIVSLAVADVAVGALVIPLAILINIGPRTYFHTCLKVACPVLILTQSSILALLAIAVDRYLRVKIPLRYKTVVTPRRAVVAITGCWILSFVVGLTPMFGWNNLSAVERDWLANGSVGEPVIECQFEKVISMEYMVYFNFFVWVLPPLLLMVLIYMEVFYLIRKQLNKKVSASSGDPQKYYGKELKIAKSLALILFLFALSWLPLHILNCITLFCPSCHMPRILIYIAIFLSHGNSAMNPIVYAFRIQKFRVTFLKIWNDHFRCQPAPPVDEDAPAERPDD
How it was run: (§1)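 [3H]DPCPX was displaced from A1 sites in bovine cortical membranes. Compounds were taken up in DMSO and diluted in assay buffer, with DMSO at 2% or less final. Ki used at least six concentrations across 3 orders of magnitude and was the mean ± SEM of three independent assays in triplicate.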

[2] = molecular target: Adenosine receptor A1 (Bos taurus) (UniProt P28190); experiment: Displacement of [3H]DPCPX from bovine adenosine A1 receptor in bovine cortical membranes
[3] = system: Adenosine receptor A2a (Bos taurus); experiment: Displacement of [3HCGS21680 from adenosine A2A receptor in bovine striatal membranes at 10 uM
[4] = molecular target: T2, Adenosine receptor A3 (Homo sapiens) (UniProt P0DMS8); experiment: Displacement of [125I]AB-MECA from human adenosine A3 receptor expressed in CHO cells at 10 uM
T2 sequence (whole entry): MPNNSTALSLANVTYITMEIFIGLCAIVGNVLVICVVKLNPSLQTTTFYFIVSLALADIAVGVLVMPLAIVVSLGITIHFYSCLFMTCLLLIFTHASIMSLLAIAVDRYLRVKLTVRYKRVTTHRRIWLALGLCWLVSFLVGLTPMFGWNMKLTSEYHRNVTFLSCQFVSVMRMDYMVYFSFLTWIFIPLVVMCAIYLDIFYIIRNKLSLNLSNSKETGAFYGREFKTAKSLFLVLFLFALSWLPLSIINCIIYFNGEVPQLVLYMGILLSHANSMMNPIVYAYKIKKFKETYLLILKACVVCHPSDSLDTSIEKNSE

[5] = molecular target: Adenosine receptor A2a (Bos taurus); experiment: Displacement of [3H]CGS-21680 from adenosine A2A receptor in bovine striatal membranes
[6] = molecular target: T3, Adenosine receptor A1 (Homo sapiens, UniProt P30542); experiment: Displacement of [3H]DPCPX from human adenosine A1 receptor expressed in CHO cells; type: cell-based
T3 sequence (P30542 whole entry): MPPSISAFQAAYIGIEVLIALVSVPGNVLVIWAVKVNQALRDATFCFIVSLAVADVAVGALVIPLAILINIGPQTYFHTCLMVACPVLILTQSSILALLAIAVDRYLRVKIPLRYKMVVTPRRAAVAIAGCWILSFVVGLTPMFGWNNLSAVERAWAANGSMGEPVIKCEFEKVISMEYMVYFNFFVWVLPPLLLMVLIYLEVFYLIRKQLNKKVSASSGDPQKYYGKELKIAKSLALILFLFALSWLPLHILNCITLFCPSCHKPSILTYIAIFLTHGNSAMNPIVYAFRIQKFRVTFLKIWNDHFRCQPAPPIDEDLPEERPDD
How it was run: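 Binding used CHO cells transfected with human A1 receptor, with displacement of specific [3H]DPCPX binding. Ligands were in DMSO diluted into buffer, with no more than 2% DMSO final, over at least six concentrations spanning 3 orders of magnitude. Ki values were means ± SEM of three separate assays, each performed in triplicate.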

[7] = molecular target: T1, Adenosine receptor A1; experiment: Displacement of [3H]DPCPX from adenosine A1 receptor in bovine cerebral cortical membranes in absence of GTP; type: cell membranes
How it was run: (§2)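 [3H]DPCPX competition binding on bovine cortical membranes, run side by side without and with 1 mM GTP. Compounds dissolved in DMSO and diluted in assay buffer, final DMSO at most 2%. At least six concentrations spanning 3 orders of magnitude were used. Ki given as mean ± SEM of three experiments.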

[8] = molecular target: T1, Adenosine receptor A1; experiment: Displacement of [3H]DPCPX from adenosine A1 receptor in bovine cerebral cortical membranes in presence of GTP; type: cell membranes; how it was run: as §2
[9] = molecular target: T4, Adenosine receptor A1 (Bos taurus) (UniProt P28190); experiment: Displacement of [3H]DPCPX from adenosine A1 receptor in bovine cerebral cortical membranes at 10 uM; type: cell membranes; how it was run: as §1
T4 sequence (whole entry): T1 sequence (P28190 whole entry)

Ki [1] [nM]	Ki [2] [nM]	inhibition [3] [%]	inhibition [4] [%]	Ki [5] [nM]	Ki [6] [nM]	Ki [7] [nM]	Ki [8] [nM]	inhibition [9] [%]	SMILES
24	20	11	0	–	–	–	–	–	CCCNc1c(C(=O)OC(C)C)cnc2c1cnn2CC(Cl)c1ccccc1 (configuration not stated)
145	158	–	–	1390	–	–	–	–	CCCNc1c(C(=O)OCCC)cnc2c1cnn2CC(Cl)c1ccccc1 (configuration not stated)
36	31.6	–	0	–	–	–	–	–	CC(C)OC(=O)c1cnc2c(cnn2CC(Cl)c2ccccc2)c1NC1CC1 (configuration not stated)
19	20	63	46	–	153	–	–	–	CCOC(=O)c1cnc2c(cnn2CC(Cl)c2ccccc2)c1NCCc1ccc(Cl)cc1 (configuration not stated)
6	6.31	–	41	–	94	6.3	7.3	–	COC(=O)c1cnc2c(cnn2CC(Cl)c2ccccc2)c1NCCc1ccc(OC)cc1 (configuration not stated)
7	7.94	–	52	–	17	7.2	7.7	–	COc1ccc(CCNc2c(C(=O)OC(C)C)cnc3c2cnn3CC(Cl)c2ccccc2)cc1 (configuration not stated)
88	79.4	–	0	1230	–	–	–	–	COC(=O)c1cnc2c(cnn2CC(Cl)c2ccccc2)c1NCCc1ccccc1 (configuration not stated)
–	10000	0	–	–	–	–	–	51	COC(=O)c1cnc2c(cnn2CC(Cl)c2ccccc2)c1N1CCOCC1 (configuration not stated)
895	1000	11	0	–	–	–	–	–	CCCCOC(=O)c1cnc2c(cnn2CC(Cl)c2ccccc2)c1NC1CC1 (configuration not stated)
–	10000	16	–	–	–	–	–	63	CCCCOC(=O)c1cnc2c(cnn2CC(Cl)c2ccccc2)c1N1CCOCC1 (configuration not stated)
10	10	–	49	–	25	–	–	–	CCOC(=O)c1cnc2c(cnn2CC(Cl)c2ccccc2)c1NCCc1ccc(OC)cc1 (configuration not stated)
31	31.6	–	0	1520	–	–	–	–	CC(C)OC(=O)c1cnc2c(cnn2CC(Cl)c2ccccc2)c1NCCc1ccccc1 (configuration not stated)
16	15.8	–	53	–	29	–	–	–	CCOC(=O)c1cnc2c(cnn2CC(Cl)c2ccccc2)c1NCCc1ccccc1F (configuration not stated)
15	15.8	26	40	–	148	–	–	–	COC(=O)c1cnc2c(cnn2CC(Cl)c2ccccc2)c1NCCc1ccc(C)cc1 (configuration not stated)
170	158	–	–	7670	–	–	–	–	CCCNc1c(C(=O)OC)cnc2c1cnn2CC(Cl)c1ccccc1 (configuration not stated)
–	10000	5	–	–	–	–	–	27	CCCCOC(=O)c1cnc2c(cnn2CC(Cl)c2ccccc2)c1NCc1ccccc1 (configuration not stated)
22	20	–	38	–	–	–	–	–	CCOC(=O)c1cnc2c(cnn2CC(Cl)c2ccccc2)c1NCCc1ccc(C)cc1 (configuration not stated)
12	12.6	30	37	–	16	–	–	–	CCOC(=O)c1cnc2c(cnn2CC(Cl)c2ccccc2)c1NCCc1ccc(F)cc1 (configuration not stated)
